Screening data: PubChem, The Scripps Research Institute Molecular Screening Center
HTRA1 inhibitor: inhibitors of human serine peptidase HTRA1 | Q92743 | recombinant HTRA1, FP-rhodamine activity-based probe, fluorescence polarization | inhibition, % at 5.96 µM | actives 0.5% (n = 340,000); in the data active means inhibition above about 36%
Target sequence (Q92743 whole entry, looked up): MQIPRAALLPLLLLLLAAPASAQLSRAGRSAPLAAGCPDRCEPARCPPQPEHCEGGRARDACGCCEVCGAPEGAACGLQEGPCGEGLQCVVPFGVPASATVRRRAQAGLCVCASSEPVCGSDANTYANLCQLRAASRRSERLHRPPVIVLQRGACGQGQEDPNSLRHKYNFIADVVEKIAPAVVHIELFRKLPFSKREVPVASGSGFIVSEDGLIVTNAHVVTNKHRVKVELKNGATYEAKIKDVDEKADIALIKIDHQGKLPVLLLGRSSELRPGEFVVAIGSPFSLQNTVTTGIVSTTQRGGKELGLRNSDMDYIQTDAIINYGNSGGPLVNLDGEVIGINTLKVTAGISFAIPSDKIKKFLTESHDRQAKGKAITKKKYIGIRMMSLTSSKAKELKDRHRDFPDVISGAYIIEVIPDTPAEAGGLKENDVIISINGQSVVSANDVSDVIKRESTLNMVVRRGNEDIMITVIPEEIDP
pPAFAH inh: inhibitors of human plasma PAF acetylhydrolase (pPAFAH) | Q13093 | recombinant pPAFAH, FP-rhodamine probe fluorescence polarization | inhibition, % at 3.39 µM | actives 1.5% (n = 330,000) | AID 463082;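 active means inhibition above the mean inhibition across the screen plus 3 SD, cut at about 25% in these data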;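 further: inhibitors block binding of the rhodamine activity-based probe so polarization drops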
ABHD4 inh: ABHD4 (mouse) inhibition, primary FP screen | inhibition, % at 8.92 µM | actives 0.54% (n = 370,000) | AID 720543 | purified mABHD4, FP-Rh probe fluorescence polarization;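 active means inhibition exceeding the mean over every tested compound plus 3 SD, cut at about 30% in these data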
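Assay system: mouse ABHD4 enzyme, wild type / Also added: fluorescent activity-based probe FP-Rh / Doses: single nominal dose of 8.92 µM, 0.89% DMSO final / Timing: 45 min compound pre-incubation plus 60 min probe step, 25 °C / Signal: FP readout, ex 525 nm / em 598 nm / Control set: S159A mutant/DMSO as 100%, compound-well median as 0%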
TCR CD3 inh: inhibitors of human TCR-CD3 interaction. TAMRA-labeled TCR probe fluorescence, biochemical. inhibition, % at 9.4 µM. actives 0.37% (n = 360,000);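 further: recombinant mutant TCR 2C K166C tagged with TAMRA read by polarization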
SIAE primary: human SIAE inhibition, primary screen; SIAE FP-Rh probe binding, fluorescence polarization; inhibition, % at 9.66 µM; actives 0.69% (n = 370,000);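 active means inhibition above a cutoff: mean of compounds within the control limits plus 3 SD of those, cut at about 17% in these data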
BSA TAMRA ctr: counter-screen for TCR-CD3 interaction inhibitors: BSA probe | AID 652035 | actives 10% (n = 1,200) | shares compounds with TCR CD3 inh | TAMRA-labeled BSA probe fluorescence counterscreen | inhibition, % at 9.4 µM; in the data active means inhibition above about 23%
TCR-CD3 conf: confirmation of human TCR-CD3 interaction inhibitors. shares compounds with TCR CD3 inh. TAMRA-labeled TCR probe fluorescence binding assay. inhibition, % at 9.4 µM. actives 48% (n = 1,200)
mABHD4 conf: confirmation of mouse ABHD4 inhibitors; shares compounds with ABHD4 inh; purified mABHD4, FP-Rh probe fluorescence polarization; inhibition, % at 8.92 µM; actives 55% (n = 1,800); AID 720658;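 active means mean inhibition across replicates above the hit cutoff set in the primary screen, cut at about 30% in these data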
SIAE confirm: confirmation of human SIAE inhibitors; SIAE FP-Rh activity-based probe, fluorescence polarization; actives 13% (n = 2,300); shares compounds with SIAE primary; inhibition, % at 9.66 µM; AID 1117263;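 active means mean inhibition of the replicates above the hit cutoff set in the primary screen, cut at about 17% in these data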;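 further: inhibitors lower polarization as more probe stays unbound to SIAE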
Each line names hits and unclear results; the compound was inactive in the other large screens (follow-up assays come after a bar, where shown). Rows were chosen to be rich in hits. Some 2.3% of all compounds tested hit in one or more screens of this group. Unless noted, no stated cut-off is given here; in the data, active means inhibition above about 19%; inactive means the rest.

CC(=O)N1CC(=O)Nc2ccc(C)cc2C1c1ccccc1 (stereo not drawn)	none
O=c1[nH]c(=O)n(Cc2ccccc2)c(O)c1/C=N/NCCO	none (no result: HTRA1 inhibitor)
CCOC(=O)CNC(=O)N1Cc2cc(Br)ccc2-n2nncc2C1	TCR CD3 inh 36 (no result: HTRA1 inhibitor, pPAFAH inh) | BSA TAMRA ctr inactive | TCR-CD3 conf inactive
C[C@H]1COc2cc(N3CCN(C)CC3)ccc2S(=O)(=O)N1	none (no result: HTRA1 inhibitor, pPAFAH inh)
CCCOP(=O)(OCCC)C(NC(=O)c1cc(OC)c(OC)c(OC)c1)c1ccccc1 (stereo not drawn)	SIAE primary 17 | SIAE confirm inactive
Nc1ccc(S(=O)(=O)N2CC3CC(C2)c2cccc(=O)n2C3)cc1 (stereo not drawn)	SIAE primary 17 | SIAE confirm inactive
O=[N+]([O-])c1cccc(O)c1	none
O=[N+]([O-])c1cc(S(=O)(=O)c2ccc(O)c([N+](=O)[O-])c2)ccc1O	pPAFAH inh 28, ABHD4 inh 40 | mABHD4 conf 31
Cc1ccc(/C=C2\C(=O)NC(=S)N(c3ccccc3F)C2=O)s1	TCR CD3 inh 45 | BSA TAMRA ctr inactive | TCR-CD3 conf inactive
COc1ccc2[nH]c(C)c(CCNCc3cccnc3)c2c1	ABHD4 inh 34, SIAE primary 22 | mABHD4 conf inactive | SIAE confirm inactive
Cc1[nH]c2ccc(OC(F)(F)F)cc2c1CCNCc1ccc(Cl)cc1	ABHD4 inh 42 (no result: pPAFAH inh) | mABHD4 conf 31
CCC(c1nnnn1Cc1ccccc1)N1CCC(n2c(=O)[nH]c3ccccc32)CC1 (stereo not drawn)	none (no result: HTRA1 inhibitor, pPAFAH inh)
O=C(N/N=C/c1c(O)n(Cc2ccc(F)cc2)c(=O)[nH]c1=O)c1ccccc1O	pPAFAH inh 32, ABHD4 inh 34 | mABHD4 conf 52
COc1ccc(Cn2c(O)c(/C=N/NC(=O)c3ccccc3O)c(=O)[nH]c2=O)cc1	pPAFAH inh 27, ABHD4 inh 30 | mABHD4 conf 38
O=C1C(Cl)=CC(=Nc2ccc(O)cc2)C=C1Cl	ABHD4 inh 32, SIAE primary 21 | mABHD4 conf 58
COc1ccc(-c2ccc3c(c2)CN(C(=S)NCCc2ccccc2)Cc2cnnn2-3)cc1	TCR CD3 inh 26 (no result: HTRA1 inhibitor, pPAFAH inh) | BSA TAMRA ctr inactive | TCR-CD3 conf inactive
Cc1ccc(C(=O)NCCN2CCC3(CC2)C(=O)NCN3c2ccccc2)cc1	none (no result: HTRA1 inhibitor, pPAFAH inh)
N#Cc1ccc(CN2Cc3ccccc3-n3nncc3C2)cc1	none (no result: pPAFAH inh)
O=C(N/N=C/c1c(O)n(Cc2ccccc2)c(=O)[nH]c1=O)c1ccccc1O	ABHD4 inh 61, TCR CD3 inh 74, SIAE primary 28 | mABHD4 conf 38 | SIAE confirm inactive
C[C@@H]1COc2cccc(N3CCN(C)CC3)c2S(=O)(=O)N1	none (no result: HTRA1 inhibitor, pPAFAH inh)
c1ccc(-c2ccc3c(c2)CNCc2cnnn2-3)cc1	none (no result: HTRA1 inhibitor, pPAFAH inh)
CC/C(=N\NC(=O)c1ccccc1)c1c(O)n(C2CCCCC2)c(=O)[nH]c1=O	TCR CD3 inh 20, SIAE primary 18 | BSA TAMRA ctr inactive | TCR-CD3 conf inactive | SIAE confirm inactive
C=CCn1c(O)c(C(C)=Nc2ccc(N(CC)CC)cc2)c(=O)[nH]c1=O	ABHD4 inh 39 | mABHD4 conf inactive
COC(=O)CC(=O)c1ccc2c(c1)OCO2	none
CCCCCCn1c(O)c(/C=N/N2CCCCCC2)c(=O)[nH]c1=O	none
c1ccc2c(c1)-c1cccc3cccc-2c13	none
CCOC(=O)CNC(=O)N1Cc2cc(-c3ccc(OC)cc3)ccc2-n2nncc2C1	none (no result: HTRA1 inhibitor, pPAFAH inh)
CC(C)(C)NC(=S)N1CCn2cccc2C1c1cccnc1 (stereo not drawn)	SIAE primary 21 | SIAE confirm inactive
COc1ccc(Cn2c(O)c(/C=N/NC(=O)c3ccccc3)c(=O)[nH]c2=O)cc1	none
O=C(N/N=C/c1c(O)n(-c2cccc3ccccc23)c(=O)[nH]c1=O)c1ccncc1	TCR CD3 inh 22 | BSA TAMRA ctr inactive | TCR-CD3 conf inactive
Nc1c(Br)cc2c3c(cccc13)-c1ccccc1-2	ABHD4 inh 55 (no result: HTRA1 inhibitor, pPAFAH inh) | mABHD4 conf 57
CC(C(=O)Nc1ccc(Br)cc1C(=O)c1ccccc1)N1CCOCC1 (stereo not drawn)	none
S=P(N1CCCCCC1)(N1CC1)N1CC1	none (no result: pPAFAH inh)
CC(C)[N+](C)(CCC(C(N)=O)(c1ccccc1)c1ccccc1)C(C)C	none
COc1ccc2c(c1)c(C(=O)CN1CCC3(CC1)OCCO3)c(C)n2Cc1ccccc1	SIAE primary 68 | SIAE confirm inactive
FC(F)(F)c1ccc(-c2ccc3c(c2)CNCc2cnnn2-3)cc1	ABHD4 inh 34 (no result: HTRA1 inhibitor, pPAFAH inh) | mABHD4 conf inactive
CC1(C(O)(C#CCN2CCCCC2)c2ccccc2)CCCC1 (stereo not drawn)	none
O=C(NC1CCCCC1)Oc1cc2oc(=O)sc2cc1Cl	ABHD4 inh 31 | mABHD4 conf inactive
CCCCN1C(=N)C(CC)(CC)C(=O)NC1=O	SIAE primary 21 | SIAE confirm inactive
COC(=O)C12CCc3cc(OC)ccc3C1=CC(=O)C2 (stereo not drawn)	none (no result: pPAFAH inh)
COC1C(C)OC(OC2CC(C)(O)Cc3cc4c(c(O)c32)C(=O)c2c(O)cc3c(c2C4=O)OC2OC3(C)C(O)C(N(C)C)C2O)C(OC)C1(C)OC (stereo not drawn)	TCR CD3 inh 80 (no result: pPAFAH inh) | BSA TAMRA ctr 51 | TCR-CD3 conf 40
O=c1cccc2n1CC1CC2CN(S(=O)(=O)c2ccc(F)cc2)C1 (stereo not drawn)	none
COc1ccc(-c2ccc3c(c2)CN(C(=O)CCc2ccccc2)Cc2cnnn2-3)cc1	none (no result: HTRA1 inhibitor, pPAFAH inh)
CCOC(=O)c1[nH]c2ccc(OC)cc2c1C(SCC(=O)O)c1ccc(C(F)(F)F)cc1 (stereo not drawn)	none
CC12CCC3C(CCC4CC(=O)OCC43C)C1CCC2O (stereo not drawn)	none (no result: pPAFAH inh)
CN(C)[C@@H]1C(=O)C(C(N)=O)=C(O)[C@@]2(O)C(=O)C3=C(O)c4c(O)cccc4[C@@](C)(O)C3C[C@@H]12 (stereo partly drawn)	pPAFAH inh 32, ABHD4 inh 64, TCR CD3 inh 23 | BSA TAMRA ctr inactive | TCR-CD3 conf inactive | mABHD4 conf inactive
CC1CC(OP(O)(=S)c2ccc(N(C)C)cc2NC(=O)c2cccs2)CC(C)(C)C1 (stereo not drawn)	ABHD4 inh 41 | mABHD4 conf 50
CC(CC(C)(C)N1CC1)=NO	none (no result: pPAFAH inh)
Cc1ccc(/C=C2\C(=O)NC(=S)N(c3ccc(F)cc3)C2=O)s1	none
